Beta2AR agonist: beta2AR agonists driving receptor internalization, primary screen, cell-based, FAP fluorogen, flow cytometry; Beta-2 adrenergic receptor (Homo sapiens), P07550; Am2.2-beta2AR cells; response, % (test concentration not listed); 0.43% of 340,000 active;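 active = response above a set limit, near 3 SD of response in nonfluorescent compounds, cut at about 42% in these data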
CCR6 antag: CCR6 receptor antagonists, primary screen, cell-based, CHO-K1, luminescence, beta-arrestin, uHTS | inhibition, % at 20 µM | AID 493098, 2011 | CHO-K1 CCR6 PathHunter beta-arrestin, CCL20-stimulated | 0.49% of 340,000 active;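 active = compounds whose inhibition of the agonist-driven luminescence signal at 20 µM reaches about 50%, limit read from the data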;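 note: cells stimulated with CCL20 at 14 nM final; plate controls were DMSO with CCL20 for no effect and DMSO without agonist for full effect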
CXCR6 inh: CXCR6 receptor inhibitors, primary screen, cell-based, beta-arrestin, luminescence, CHO-K1 PathHunter, 1536-well; C-X-C chemokine receptor type 6 (Homo sapiens), O00574; inhibition, % at 20 µM; 0.36% of 360,000 active; AID 602244, 2012; in the data active = inhibition above about 34%, passing the limit was not always enough;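 note: antagonist mode with CXCL16 agonist at 10 nM final; 0% = 10 nM CXCL16 with DMSO and 100% = unstimulated wells without agonist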
APJ agonist: agonists of human apelin receptor APJ, primary screen, CHO-K1 cells, PathHunter beta-arrestin, luminescence; 0.11% of 330,000 active; activation, % at 20 µM; 0% DMSO wells, 100% apelin; P35414;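 active = activation more than six SD over the plate average, tested at 20 µM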;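 note: 0% = DMSO alone and 100% = apelin-13 at 10 nM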
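Material: engineered CHO-K1 APJ arrestin reporter cells; amount: 1000 CHO-K1 reporter cells seeded per well; incubation: compound stimulation 90 min at 25 °C, detection 60 min; signal: luminescent beta-gal fragment complementation, chemiluminescent substrate; read-out basis: APJ agonist activity; controls: DMSO-only wells as negative, 10 nM Apelin-13 as positive control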
APJ antagonist: antagonists of human apelin receptor APJ, primary screen, CHO-K1 cells, beta-arrestin complementation, luminescence; P35414; inhibition, % at 20 µM; 0.32% of 330,000 active;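 active = inhibition above about 40% at 20 µM, limit read from the data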;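 note: cells challenged with 10 nM apelin-13 agonist together with compound; plate controls were apelin-13 plus DMSO wells for no effect and DMSO wells lacking apelin-13 for full effect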
EBI2 block: EBI2 receptor antagonists, beta-arrestin recruitment, primary screen, cell-based, luminescence, 7a,25-OHC stimulation, uHTS; G-protein coupled receptor 183 (Homo sapiens), P32249; 7a,25-OHC stimulated; inhibition, % at 5 µM; 0.81% of 360,000 active; AID 651636, 2012; in the data active = inhibition above about 38%;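 note: enzyme fragment complementation signal reports receptor beta-arrestin coupling in cells; 0% = agonist plus DMSO wells and 100% = wells without agonist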
Target sequence (P32249 whole entry, looked up, the tested form may be a part): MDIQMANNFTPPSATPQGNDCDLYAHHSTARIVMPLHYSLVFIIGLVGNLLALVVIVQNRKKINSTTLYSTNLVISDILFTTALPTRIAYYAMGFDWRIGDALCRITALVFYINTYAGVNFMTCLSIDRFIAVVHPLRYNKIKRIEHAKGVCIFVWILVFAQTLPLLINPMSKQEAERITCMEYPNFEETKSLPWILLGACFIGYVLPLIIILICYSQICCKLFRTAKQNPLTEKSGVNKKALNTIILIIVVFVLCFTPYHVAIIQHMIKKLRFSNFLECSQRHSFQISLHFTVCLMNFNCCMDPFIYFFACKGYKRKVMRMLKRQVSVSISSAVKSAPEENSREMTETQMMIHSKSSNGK
EBI2 antag conf: EBI2 antagonist hit retest, beta-arrestin, confirmation, cell-based, single concentration, luminescence, 7a,25-OHC stimulation; shares compounds with EBI2 block; 7a,25-OHC antagonism; inhibition, % at 5 µM; 29% of 2,400 active;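 active = inhibition of at least 50%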
EBI2 agonist: EBI2 agonist activity of antagonist hits, confirmation, counter-screen for EBI2 antagonist project, cell-based, single concentration, agonist mode, luminescence; shares compounds with EBI2 block; EBI2-expressing cells, 60 min; 0% vehicle, 100% 7α,25-dihydroxycholesterol control; activation, % at 5 µM; 2,400 tested, under 10 active; AID 652000, 2013;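 active = activation of at least 50%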
bGal cs: E. coli beta-galactosidase enzyme inhibition, confirmation, counter-screen for EBI2 antagonist project, biochemical, luminescence, single concentration; shares compounds with EBI2 block; purified beta-galactosidase, luminescent Galacton Star, 15 min; inhibition, % at 5 µM; 1% of 2,400 active; AID 652176, 2013;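 active = replicate-average signal at least 3 plate SD below neutral wells, shown as high inhibition, flagging enzyme-inhibiting false positives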;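 note: 0% = DMSO wells with enzyme and 100% = wells lacking enzyme; higher means stronger loss of beta-gal luminescence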
Numbers without * were called inactive. An excerpt weighted towards active compounds, which were near 1.8% of everything screened.

What do the screens show for `N#Cc1cnc(Oc2ccc(Cl)cc2)nc1N`?
Beta2AR agonist: -1.8; CCR6 antag: 0.7; CXCR6 inh: 1.4; APJ agonist: -1.4; APJ antagonist: -17.9; EBI2 block: 47.3*; EBI2 antag conf: 0.1; EBI2 agonist: -1.0; bGal cs: -13.6

Results for COc1ccc2nc(SC(C)C(=O)NC3CCCC3)[nH]c2c1 (configuration not stated) ?
Beta2AR agonist: 1.6; CCR6 antag: -0.1; CXCR6 inh: 8.5; APJ agonist: -5.1; APJ antagonist: 16.0; EBI2 block: -14.7

How did Cc1cc(NC(=O)c2ccc3c(c2)OCCO3)ccc1NC(=O)c1ccco1 do in these assays?
Beta2AR agonist: -5.2; CCR6 antag: 7.8; CXCR6 inh: -1.2; APJ agonist: -0.9; APJ antagonist: 17.8; EBI2 block: -6.2

Results for CCC(C)(C)C(=O)Nc1cc([N+](=O)[O-])ccc1Cl ?
Beta2AR agonist: -2.0; CCR6 antag: -16.5; CXCR6 inh: -2.8; APJ agonist: -2.3; APJ antagonist: -30.3; EBI2 block: -11.0

Results for Cc1ccc2oc(C(=O)N3CCC(O)(c4cccc(C(F)(F)F)c4)CC3)c(C)c2c1 ?
Beta2AR agonist: -4.0; CCR6 antag: 25.4; CXCR6 inh: 0.2; APJ agonist: -3.6; APJ antagonist: -5.9; EBI2 block: 56.9*; EBI2 antag conf: 43.6; EBI2 agonist: -0.9; bGal cs: -4.7

What do the screens show for `CC(C)c1ccccc1OCCNC(=O)c1cncc(Br)c1`?
Beta2AR agonist: -8.0; CCR6 antag: 8.7; CXCR6 inh: -0.9; APJ agonist: -3.3; APJ antagonist: -20.9; EBI2 block: 47.1*; EBI2 antag conf: 16.2; EBI2 agonist: -2.0; bGal cs: -6.6

How did CS(=O)(=O)Nc1cccc(-c2ccc3nncn3c2)c1 do in these assays?
CXCR6 inh: 0.0; EBI2 block: -4.8

Results for Cc1cccc2nc(-c3ccco3)c(Nc3ccccc3)n12 ?
Beta2AR agonist: 3.4; CCR6 antag: 17.5; CXCR6 inh: 3.5; APJ agonist: -3.7; APJ antagonist: 15.9; EBI2 block: 0.1

How did COc1ccccc1N1CCN(C(=O)c2cc(-c3ccccc3)on2)CC1 do in these assays?
Beta2AR agonist: -4.6; CCR6 antag: 5.1; CXCR6 inh: 26.6; APJ agonist: 2.6; APJ antagonist: -9.0; EBI2 block: 63.2*; EBI2 antag conf: 54.0*; EBI2 agonist: 0.2; bGal cs: 4.7

How did CCOC(=O)N1CCN(C(=O)c2cc3ccc(OC)cc3[nH]2)CC1 do in these assays?
Beta2AR agonist: -0.1; CCR6 antag: 4.0; CXCR6 inh: -7.6; APJ agonist: -5.0; APJ antagonist: -3.1; EBI2 block: 59.4*; EBI2 antag conf: 24.3; EBI2 agonist: 0.2; bGal cs: 7.0

Screening results from PubChem BioAssay.
